TRPC6 activator: mouse TRPC6 channel activators, primary screen, cell-based, HEK293, membrane potential dye. Short transient receptor potential channel 6 (Mus musculus), Q61143. HEK293-TRPC6 membrane potential dye fluorescence; active compounds read high. B-score at 10 µM. 310,000 compounds, 0.13% hits. AID 2550, 2010;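 active means B-score of the integrated fluorescence ratio above library mean plus 3 SD, and starting fluorescence ratio within library mean plus 5 SD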;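 further: higher score means more depolarization so channel activation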
Target sequence (Q61143 whole entry, looked up): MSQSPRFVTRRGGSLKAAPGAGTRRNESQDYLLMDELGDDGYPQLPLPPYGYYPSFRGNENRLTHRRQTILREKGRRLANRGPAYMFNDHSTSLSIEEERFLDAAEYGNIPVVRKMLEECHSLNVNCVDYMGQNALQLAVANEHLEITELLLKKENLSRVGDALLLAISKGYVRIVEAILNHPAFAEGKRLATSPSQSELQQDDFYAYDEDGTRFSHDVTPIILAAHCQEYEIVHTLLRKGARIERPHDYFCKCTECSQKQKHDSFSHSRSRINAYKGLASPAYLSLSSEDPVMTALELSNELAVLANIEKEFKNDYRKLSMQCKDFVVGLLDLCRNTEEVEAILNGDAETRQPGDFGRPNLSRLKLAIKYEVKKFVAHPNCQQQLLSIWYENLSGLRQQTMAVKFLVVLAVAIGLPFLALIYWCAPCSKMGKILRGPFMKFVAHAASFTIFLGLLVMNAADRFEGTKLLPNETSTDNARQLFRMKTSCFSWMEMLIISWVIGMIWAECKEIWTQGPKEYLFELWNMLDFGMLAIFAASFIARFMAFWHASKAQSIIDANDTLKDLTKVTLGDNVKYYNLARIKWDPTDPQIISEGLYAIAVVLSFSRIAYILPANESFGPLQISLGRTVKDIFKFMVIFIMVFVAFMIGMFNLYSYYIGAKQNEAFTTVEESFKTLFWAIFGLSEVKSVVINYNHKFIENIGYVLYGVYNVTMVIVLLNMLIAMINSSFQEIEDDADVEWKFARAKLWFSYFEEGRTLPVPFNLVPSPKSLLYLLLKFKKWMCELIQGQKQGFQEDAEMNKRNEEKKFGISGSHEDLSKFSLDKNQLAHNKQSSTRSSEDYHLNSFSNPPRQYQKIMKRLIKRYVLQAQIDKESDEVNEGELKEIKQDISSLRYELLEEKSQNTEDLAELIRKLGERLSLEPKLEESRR
TRPC4 inh: inhibitors of mouse TRPC4 channel, primary screen, Fluo4 calcium, HEK293 TRPC4beta/mu-opioid cells; DAMGO-evoked Fluo4 calcium flux; active compounds read low; B-score at 10 µM; 300,000 compounds, 0.39% hits;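 active means B-score over 3 SD under the library average, no early fluorescence shift, positive overall ratio signal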
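test system = HEK293 cells with stable TRPC4beta plus mu-opioid receptor expression | detection = Fluo4 Ca2+ flux fluorescence | read-out = integrated fluorescence ratio relative to baseline, converted to per-well B score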
TRPC6 inh: mouse TRPC6 channel inhibitors, primary screen, cell-based, HEK293, membrane potential dye. Short transient receptor potential channel 6 (Mus musculus), Q61143. ACh-evoked depolarization; active compounds read low. B-score at 10 µM. 310,000 compounds, 1.1% hits. AID 2553, 2010;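 active means B-score under library mean minus 3 SD, initial fluorescence not abnormally high, positive integrated signal ratio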;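 further: B-score derived from integrated fluorescence ratio over the kinetic read; more negative B-score means stronger inhibition of depolarization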
TRPC4 agonist: activators of mouse TRPC4 channel, primary screen, Fluo4 calcium, HEK293 TRPC4beta/mu-opioid cells | Fluo4 calcium fluorescence; active compounds read high | Short transient receptor potential channel 4 (Mus musculus), Q9QUQ5 | AID 2237, 2010 | 310,000 compounds, 0.49% hits | B-score at 10 µM;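 active means B-score above 5 SD of library B-scores, and initial fluorescence ratio not above library mean plus 5 SD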;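 further: positive B-score marks a calcium rise read as TRPC4 activation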
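Assay system: HEK293 cells stably co-expressing mouse TRPC4beta and mu-opioid receptor / Timing: Fluo4 dye loading 45 min at room temperature, 110 s recording / Signal: Fluo4 calcium-sensitive dye fluorescence, kinetic, 1 Hz baseline / Read-out: integrated baseline-normalised fluorescence ratio, converted to per-well B score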
TRPC4 PAM: positive allosteric modulators of TRPC4, primary screen, cell-based, mouse TRPC4beta, HEK293 mu-opioid, Fluo-4 calcium; DAMGO EC20, Fluo-4 Ca2+ flux; active compounds read high; 310,000 compounds, 0.42% hits; B-score at 10 µM; AID 2227, 2009;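 active means B-score of calcium response area above 5 SD of library B-scores, with initial fluorescence ratio within 5 SD of library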;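 further: B-score of integrated fluorescence ratio over time as area under calcium response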
HEK293 TRPC6 ctr: parental HEK293 membrane potential modulation, confirmation, counter-screen for TRPC6 modulator project, cell-based | shares compounds with TRPC6 inh | membrane potential dye fluorescence | membrane potential signal change, % at 10 µM | 2,400 compounds, 51% hits | AID 488924, 2010;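 active means membrane potential signal moves up or down beyond 5 SD from buffer-only wells, on both duplicate plates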
HEK293 MPD ctr 2: parental HEK293 nonspecific activity of TRPC6 modulators, second screen; shares compounds with TRPC6 inh; membrane potential dye fluorescence; after compound, maximal acetylcholine stimulation; inhibition, % at 10 µM; 2,400 compounds, 14% hits;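 active means membrane potential signal drops by more than 5 SD from the mean control signal, in both duplicate plates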;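 further: plate controls were acetylcholine ECmax control wells for no effect and buffer only wells for full effect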
TRPC4 ctr mod: TRPC4 modulation by TRPC6 hit compounds, confirmation, selectivity assay for TRPC6 modulator project, cell-based, HEK293 TRPC4/mu-opioid, membrane potential dye, mouse | shares compounds with TRPC6 inh | membrane potential fluorescence | percent change from control (negative = decrease, positive = increase), % at 10 µM | 2,400 compounds, 69% hits;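 active means membrane potential signal moved up or down beyond 5 SD of buffer control wells, in both duplicate plates, actives on both sides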;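 further: plate controls were assay buffer wells for no effect and DAMGO maximal-effect wells for full effect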
TRPC4/MOR inh 2: second selectivity test of TRPC6 modulators against mouse TRPC4 | 2,400 compounds, 55% hits | HEK293 TRPC4/mu-opioid, membrane potential dye fluorescence; stimulated with maximal-effect DAMGO | AID 488928 | inhibition, % at 10 µM | shares compounds with TRPC6 inh;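 active means drop in membrane potential signal beyond 5 SD of the control wells in both duplicate plates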;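 further: TRPC4 counter screen for TRPC6 hits run under conditions tuned for TRPC6 not TRPC4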
TRPC6 inh conf: mouse TRPC6 channel inhibitors, confirmation, HEK293 cells, membrane potential dye, duplicate; AID 488960, 2010; ACh-evoked depolarization; 3,300 compounds, 43% hits; shares compounds with TRPC6 inh; inhibition, % at 10 µM;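 active means fluorescence ratio falls more than 5 SD below the full-stimulation control mean, in both duplicate runs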;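 further: integrated fluorescence ratio of peak minus minimum over baseline after agonist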
TRPC6 act conf: mouse TRPC6 channel activators, confirmation, HEK293 cells, membrane potential dye, duplicate; shares compounds with TRPC6 inh; AID 488961, 2010; 2,800 compounds, 11% hits; HEK293-TRPC6 membrane potential dye fluorescence, FDSS; activation, % at 10 µM;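 active means ratio signal rise beyond 5 SD above unstimulated control wells' mean, seen in both duplicate runs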;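 further: plate controls were buffer EC0 wells for no effect and acetylcholine ECmax response for full effect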
An asterisk follows results filed as active; i = inactive; nt = no result given. A selection: hits, their analogues and other compounds. The true share with any hit is near 2.3%.

SMILES	TRPC6 activator	TRPC4 inh	TRPC6 inh	TRPC4 agonist	TRPC4 PAM	HEK293 TRPC6 ctr	HEK293 MPD ctr 2	TRPC4 ctr mod	TRPC4/MOR inh 2	TRPC6 inh conf	TRPC6 act conf
CC(C)c1ccc(S(=O)(=O)N2CCN(C(=O)c3ccco3)CC2)cc1	11.7*	i	-11.3*	i	i	i	i	11.5%*	i	105.5%*	122.5%*
COc1ccc(Nc2ccc(S(=O)(=O)N3CCCCC3)cc2[N+](=O)[O-])cc1	i	i	-5.27*	i	26*	i	i	i	i	i	i
CC(C)=CCOc1ccc([C@@H]2COc3c(ccc4c3C=CC(C)(C)O4)C2)c(O)c1	i	i	i	i	i	nt	nt	nt	nt	nt	nt
CCOCCN1CCN(c2c(C)c(C)nc3cc(-c4cc(OC)cc(OC)c4)nn23)CC1	i	i	i	i	i	nt	nt	nt	nt	nt	nt
CC1(C)CC(NC(=O)c2ccc(-c3ccc([N+](=O)[O-])cc3)o2)CC(C)(C)N1	i	i	i	i	i	nt	nt	nt	nt	nt	nt
Cc1cc(NC(=O)CSc2ccccn2)cc(NC(=O)CSc2ccccn2)c1	i	i	i	i	i	nt	nt	nt	nt	nt	nt
CCCCNC(=O)CCC(=O)Nc1ccc2nc(N3CCOCC3)cc(C)c2c1	i	i	i	i	i	nt	nt	nt	nt	nt	nt
Cc1ccc(C)c(NC2CCCCC2NS(=O)(=O)c2ccccc2)c1 (stereo unspecified)	i	i	i	i	i	nt	nt	nt	nt	nt	nt
CNC(=S)N/N=C/c1cn(Cc2c(F)cccc2Cl)c2ccccc12	i	i	-5.3*	i	i	i	i	i	i	i	nt
CCCCN(C)CCCNC(=O)CS(=O)Cc1nc(-c2ccc(OC)c(OC)c2)oc1C (stereo unspecified)	i	i	i	i	i	nt	nt	nt	nt	nt	nt
OCCCNc1ncnc2sc3c(c12)CCN(Cc1ccccc1)C3	i	i	-5.96*	i	i	-137.0%*	i	-38.0%*	i	i	i
CC1CCN(C(=O)Cn2nnc(-c3ccc(C(C)C)cc3)n2)CC1	i	i	i	i	i	nt	nt	nt	nt	nt	nt
COc1cc(C(=O)Nc2ccc(NC(=O)c3cccc(Cl)c3)nc2)cc(OC)c1OC	i	i	-5.42*	i	i	i	i	i	i	i	i
O=C(O)c1cccc(COc2cccc3ccccc23)c1	i	i	i	i	i	nt	nt	nt	nt	nt	nt
O=C(Nc1cccnc1)c1cnn2cccnc12	i	i	-5.16*	i	i	-96.0%*	i	-10.5%*	i	i	i

Bioassay records from PubChem.
